Measured values taken from ChEMBL document CHEMBL1134863, “Antifungal activity of bifunctional sphingolipids. Intramolecular synergism within long-chain alpha,omega-bis-aminoalcohols” (2002).
Where “and” joins values, the source holds several entries; their conditions need not be identical. Equal values may be shown once. Calls of active or inactive are those of the source. The calls are words filed in the database; no cut-off is given here.

Assays:
Nakaseomyces glabratus [1] = test: Minimum inhibitory concentration against Candida glabrata; type: functional
Summary of the method: (§1)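 Microbroth dilution assay, modified from a published method, against C. glabrata (fluconazole-resistant strain). MIC values come from duplicate experiments.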

Nakaseomyces glabratus [2] = test: Antifungal minimum inhibitory concentration of compound against Candida glabrata; Inactive; type: functional, organism-based; summary of the method: as §1
Nakaseomyces glabratus [3] = test: Fungistatic activity of bifunctional sphingolipids against Candida glabrata at a concentration of 30 ug/mL before dilution replating; no growth in media; type: functional, organism-based
Nakaseomyces glabratus [4] = test: Fungistatic activity of bifunctional sphingolipids against Candida glabrata at a concentration of 1 ug/mL before dilution replating; growth in media; type: functional, organism-based
Nakaseomyces glabratus [5] = test: Fungistatic activity of bifunctional sphingolipids against Candida glabrata at a concentration of 10 ug/mL before dilution replating; growth in media; type: functional, organism-based
Nakaseomyces glabratus [6] = test: Fungistatic activity of bifunctional sphingolipids against Candida glabrata at a concentration of 12 ug/mL before dilution replating; growth in media; type: functional, organism-based
Nakaseomyces glabratus [7] = test: Fungistatic activity of bifunctional sphingolipids against Candida glabrata at a concentration of 5 ug/mL before dilution replating; growth in media; type: functional, organism-based
Nakaseomyces glabratus [8] = test: Fungistatic activity of bifunctional sphingolipids against Candida glabrata at a concentration of 0.3 ug/mL before dilution replating; growth in media; type: functional, organism-based
Nakaseomyces glabratus [9] = test: Fungistatic activity of bifunctional sphingolipids against Candida glabrata at a concentration of 6 ug/mL before dilution replating; growth in media; type: functional, organism-based
Nakaseomyces glabratus [10] = test: Fungistatic activity of bifunctional sphingolipids against Candida glabrata at a concentration of 3 ug/mL before dilution replating; growth in media; type: functional, organism-based
Nakaseomyces glabratus [11] = test: Fungicidal versus fungistatic activity of bifunctional sphingolipids against Candida glabrata at a concentration of 10 ug/mL before dilution replating; no fungicidal growth on plate; type: functional, organism-based
Nakaseomyces glabratus [12] = test: Fungicidal versus fungistatic activity of bifunctional sphingolipids against Candida glabrata at a concentration of 1 ug/mL before dilution replating; growth in media; type: functional, organism-based
Nakaseomyces glabratus [13] = test: Fungicidal versus fungistatic activity of bifunctional sphingolipids against Candida glabrata at a concentration of 0.3 ug/mL before dilution replating; growth in media; type: functional, organism-based
Nakaseomyces glabratus [14] = test: Fungicidal versus fungistatic activity of bifunctional sphingolipids against Candida glabrata at a concentration of 5 ug/mL before dilution replating; growth in media; type: functional, organism-based
Nakaseomyces glabratus [15] = test: Fungicidal versus fungistatic activity of bifunctional sphingolipids against Candida glabrata at a concentration of 3 ug/mL before dilution replating; growth in media; type: functional, organism-based
Nakaseomyces glabratus [16] = test: Fungicidal versus fungistatic activity of bifunctional sphingolipids against Candida glabrata at a concentration of 6 ug/mL before dilution replating; no fungistatic growth on plate; type: functional, organism-based
Nakaseomyces glabratus [17] = test: Fungicidal versus fungistatic activity of bifunctional sphingolipids against Candida glabrata at a concentration of 12 ug/mL before dilution replating no fungistatic growth on plate; type: functional, organism-based
Nakaseomyces glabratus [18] = test: Fungicidal versus fungistatic activity of bifunctional sphingolipids against Candida glabrata at a concentration of 10 ug/mL before dilution replating; no fungistatic growth on plate; type: functional, organism-based
Nakaseomyces glabratus [19] = test: Fungicidal versus fungistatic activity of bifunctional sphingolipids against Candida glabrata at a concentration of 6 ug/mL before dilution replating; growth in media; type: functional, organism-based
Nakaseomyces glabratus [20] = test: Fungicidal versus fungistatic activity of bifunctional sphingolipids against Candida glabrata at a concentration of 3 ug/mL before dilution replating; no growth in media; type: functional, organism-based
Nakaseomyces glabratus [21] = test: Fungicidal versus fungistatic activity of bifunctional sphingolipids against Candida glabrata at a concentration of 0.3 ug/mL before dilution replating; (fungicidal, no growth on plate) no growth in media; type: functional, organism-based
Nakaseomyces glabratus [22] = test: Fungicidal versus fungistatic activity of bifunctional sphingolipids against Candida glabrata at a concentration of 6 ug/mL before dilution replating; no growth in media; type: functional, organism-based
Nakaseomyces glabratus [23] = test: Fungicidal versus fungistatic activity of bifunctional sphingolipids against Candida glabrata at a concentration of 5 ug/mL before dilution replating; no growth in media; type: functional, organism-based
Nakaseomyces glabratus [24] = test: Fungicidal versus fungistatic activity of bifunctional sphingolipids against Candida glabrata at a concentration of 1 ug/mL before dilution replating; no (fungicidal, no growth on plate) growth in media; type: functional, organism-based
Nakaseomyces glabratus [25] = test: Fungicidal versus fungistatic activity of bifunctional sphingolipids against Candida glabrata at a concentration of 10 ug/mL before dilution replating; no growth in media; type: functional, organism-based
Nakaseomyces glabratus [26] = test: Fungicidal versus fungistatic activity of bifunctional sphingolipids against Candida glabrata at a concentration of 12 ug/mL before dilution replating; no growth in media; type: functional, organism-based
Nakaseomyces glabratus [27] = test: Fungicidal versus fungistatic activity of bifunctional sphingolipids against Candida glabrata at a concentration of 5 ug/mL before dilution replating; no fungistatic growth on plate; type: functional, organism-based
Nakaseomyces glabratus [28] = test: Fungicidal versus fungistatic activity of bifunctional sphingolipids against Candida glabrata at a concentration of 3 ug/mL before dilution replating; no fungistatic growth on plate; type: functional, organism-based
Nakaseomyces glabratus [29] = test: Fungicidal versus fungistatic activity of bifunctional sphingolipids against Candida glabrata at a concentration of 1 ug/mL before dilution replating; no fungistatic growth on plate; type: functional, organism-based
[30] = Nakaseomyces glabratus, read-out: MIC

## NCCCCCCN
Nakaseomyces glabratus [1]; [30]
  MIC: > 100 µg/mL
Nakaseomyces glabratus [2]
  MIC: inactive

## CCCCCCCCCCCCC/C=C/[C@@H](O)[C@@H](N)CO [SPHINGOSINE]
Nakaseomyces glabratus [3]
  NA: Partially active
Nakaseomyces glabratus [4]
  Activity: inactive
Nakaseomyces glabratus [5]
  Activity: inactive
Nakaseomyces glabratus [6]
  Activity: inactive
Nakaseomyces glabratus [7]
  Activity: inactive
Nakaseomyces glabratus [1]; [30]
  MIC: 30 µg/mL and 100 µM
Nakaseomyces glabratus [8]
  Activity: inactive
Nakaseomyces glabratus [9]
  Activity: inactive
Nakaseomyces glabratus [10]
  Activity: inactive

## C[C@@H](N)[C@H](O)CCCCCCCCCCCCCCC(=O)CCCCCCC[C@@H](OC[C@H]1O[C@@H](O)[C@H](O)[C@@H](O)[C@@H]1O)[C@@H](N)CO
Nakaseomyces glabratus [11]
  Activity: growth in media
Nakaseomyces glabratus [12]
  Activity: growth in media
Nakaseomyces glabratus [13]
  Activity: growth in media
Nakaseomyces glabratus [14]
  Activity: growth in media
Nakaseomyces glabratus [15]
  Activity: growth in media
Nakaseomyces glabratus [16]
  Activity: growth in media
Nakaseomyces glabratus [1]; [30]
  MIC: 10 µg/mL and 15 µM

## C[N+](C)(C)CCCCCCCCCCCC[N+](C)(C)C.[Cl-].[Cl-]
Nakaseomyces glabratus [1]; [30]
  MIC: > 100 µg/mL
Nakaseomyces glabratus [2]
  MIC: inactive

## C[C@H](N)[C@H](O)CCCCCCCCCCCCCCCCCCCC[C@@H](O)[C@H](C)N
Nakaseomyces glabratus [17]
  Activity: growth in media
Nakaseomyces glabratus [18]
  Activity: growth in media
Nakaseomyces glabratus [12]
  Activity: growth in media
Nakaseomyces glabratus [19]
  Activity: growth in media
Nakaseomyces glabratus [13]
  Activity: growth in media
Nakaseomyces glabratus [14]
  Activity: growth in media
Nakaseomyces glabratus [15]
  Activity: growth in media
Nakaseomyces glabratus [1]; [30]
  MIC: 10 µg/mL and 24 µM

## CCC[C@@H](OC(=O)c1ccccc1)[C@H](COC(=O)c1ccccc1)NC(=O)c1ccccc1
Nakaseomyces glabratus [1]; [30]
  MIC: > 100 µg/mL
Nakaseomyces glabratus [2]
  MIC: inactive

## C[C@@H]1[C@H](O)[C@@H](C)/C=C/C=C/C=C/C=C/C=C/C=C/C=C/[C@H](O[C@@H]2O[C@H](C)[C@@H](O)[C@H](N)[C@@H]2O)C[C@@H]2O[C@](O)(C[C@@H](O)C[C@@H](O)[C@H](O)CC[C@@H](O)C[C@@H](O)CC(=O)O[C@H]1C)C[C@H](O)[C@H]2C(=O)O
Nakaseomyces glabratus [20]
  Activity: no growth in media
Nakaseomyces glabratus [21]
  Activity: no growth in media
Nakaseomyces glabratus [22]
  Activity: no growth in media
Nakaseomyces glabratus [23]
  Activity: no growth in media
Nakaseomyces glabratus [24]
  Activity: no growth in media
Nakaseomyces glabratus [25]
  Activity: no growth in media
Nakaseomyces glabratus [26]
  Activity: no growth in media

## C[C@@H](N)[C@H](O)CCCCCCCCCCCCCCC(=O)CCCCCCC[C@@H](O)[C@@H](N)CO
Nakaseomyces glabratus [11]
  Activity: growth in media
Nakaseomyces glabratus [12]
  Activity: growth in media
Nakaseomyces glabratus [27]
  Activity: growth in media
Nakaseomyces glabratus [13]
  Activity: growth in media
Nakaseomyces glabratus [15]
  Activity: growth in media
Nakaseomyces glabratus [16]
  Activity: growth in media
Nakaseomyces glabratus [1]; [30]
  MIC: 3 µg/mL and 6.2 µM
Nakaseomyces glabratus [26]
  Activity: growth in media

## OC(Cn1cncn1)(Cn1cncn1)c1ccc(F)cc1F [FLUCONAZOLE]
Nakaseomyces glabratus [22]
  Activity: growth in media
Nakaseomyces glabratus [13]
  Activity: growth in media
Nakaseomyces glabratus [23]
  Activity: growth in media
Nakaseomyces glabratus [1]
  MIC: >=100 ug ml-1
Nakaseomyces glabratus [1]; [30]
  MIC: > 64 µg/mL
Nakaseomyces glabratus [28]
  Activity: growth in media
Nakaseomyces glabratus [29]
  Activity: growth in media
Nakaseomyces glabratus [25]
  Activity: growth in media
Nakaseomyces glabratus [26]
  Activity: growth in media

## CCC[C@@H](O)[C@H](C)N
Nakaseomyces glabratus [1]; [30]
  MIC: > 100 µg/mL
Nakaseomyces glabratus [2]
  MIC: inactive

## CCC[C@@H](O)[C@@H](N)CO
Nakaseomyces glabratus [1]; [30]
  MIC: > 100 µg/mL
Nakaseomyces glabratus [2]
  MIC: inactive

## C[C@H](NC(=O)c1ccccc1)[C@@H](CCCCCCCCCCCCCCCCCCCC[C@@H](OC(=O)c1ccccc1)[C@H](C)NC(=O)c1ccccc1)OC(=O)c1ccccc1
Nakaseomyces glabratus [1]; [30]
  MIC: > 100 µg/mL
Nakaseomyces glabratus [2]
  MIC: inactive

## NCCCCCCCCCCCCN
Nakaseomyces glabratus [1]; [30]
  MIC: > 100 µg/mL

## Hexadecyl-trimethyl-ammonium bromide
Nakaseomyces glabratus [1]
  MIC: 5 µg/mL and 14 µM
